From ChEMBL document CHEMBL1140861, “Short antisense oligonucleotides with novel 2'-4' conformationaly restricted nucleoside analogues show improved potency without increased toxicity in animals” (J Med Chem, 2009)
Activity calls are given as the source filed them. The rule behind the calls is not given here.

Columns and labels:
Mus musculus [1] = species on record: Mus musculus; test: Binding affinity to mouse PTEN mRNA assessed as melting temperature
Procedure, shortened: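 Tm of ASO–RNA duplex, i.e. melting temperature of the ASO hybridised to its complementary RNA.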

bEND = test: Reduction in mouse PTEN mRNA level expressed in mouse bEND cells; assay type: functional, cell-based
Procedure, shortened: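 bEND mouse brain endothelial cells transfected with ASO using lipofectin; PTEN mRNA reduction measured over a dose range; IC50 taken from dose-response curves.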

Mus musculus [2] = test: Reduction of PTEN mRNA level in ip dosed BALB/c mouse liver after 72 hrs; assay type: functional
Mus musculus [3] = test: Hepatotoxicity in BALB/c mouse assessed as increase in liver ALT level at 35 mg/kg, ip after 72 hrs; assay type: toxicity, organism-based; parameters: dose 35 mg/kg, route intraperitoneal; conditions: in vivo
Procedure, shortened: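 Single ip injection of 35 mg/kg ASO into male Balb/c mice, 6 weeks old, n = 4 per group, saline control; sacrificed 72 h after dosing and ALT recorded; ANOVA with Tukey's post hoc test.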

Mus musculus [4] = test: Toxicity in BALB/c mouse assessed as reduction in body weight at 4.7 mg/kg, ip administered twice a week for 3 weeks measured after 72 hrs of last dose; assay type: organism-based; parameters: dose 4.7 mg/kg, route intraperitoneal; conditions: in vivo
Procedure, shortened: (§1)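 Male Balb/c mice, 6 weeks old, dosed ip twice weekly for 3 weeks at 0.5, 1.5, 4.7 and 15 mg/kg (two ASOs) or 0.7, 2.3, 7.2 and 23 mg/kg (MOE control); sacrificed 72 h after last dose; ALT, liver PTEN mRNA, liver and spleen weights and body weight gain assessed; ED50 derived; errors as sd.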

Mus musculus [5] = test: Toxicity in BALB/c mouse assessed as reduction in body weight at 1.5 mg/kg, ip administered twice a week for 3 weeks measured after 72 hrs of last dose; assay type: organism-based; parameters: dose 1.5 mg/kg, route intraperitoneal; conditions: in vivo; procedure, shortened: as §1
Mus musculus [6] = test: Hepatotoxicity in BALB/c mouse assessed as increase in liver ALT level at 1.5 mg/kg, ip administered twice a week for 3 weeks measured after 72 hrs of last dose; assay type: toxicity, organism-based; parameters: dose 1.5 mg/kg, route intraperitoneal; conditions: in vivo; procedure, shortened: as §1
Mus musculus [7] = test: Hepatotoxicity in BALB/c mouse assessed as increase in liver ALT level at 0.5 mg/kg, ip administered twice a week for 3 weeks measured after 72 hrs of last dose; assay type: toxicity, organism-based; parameters: dose 0.5 mg/kg, route intraperitoneal; conditions: in vivo; procedure, shortened: as §1
Mus musculus [8] = test: Reduction of PTEN level in ip dosed BALB/c mouse liver at 37 mg/kg by Western blot analysis; assay type: functional, organism-based; parameters: dose 37 mg/kg
Mus musculus [9] = test: Hepatotoxicity in BALB/c mouse assessed as increase in liver ALT level at 4.7 mg/kg, ip administered twice a week for 3 weeks measured after 72 hrs of last dose; assay type: toxicity, organism-based; parameters: dose 4.7 mg/kg, route intraperitoneal; conditions: in vivo; procedure, shortened: as §1
Mus musculus [10] = test: Metabolic stability in BALB/c mouse liver assessed as antisense oligonucleotide level at 18 mg/kg; assay type: ADME, organism-based; parameters: dose 18 mg/kg; conditions: in vivo
Mus musculus [11] = test: Hepatotoxicity in BALB/c mouse assessed as increase in liver ALT level at 15 mg/kg, ip administered twice a week for 3 weeks measured after 72 hrs of last dose; assay type: toxicity, organism-based; parameters: dose 15 mg/kg, route intraperitoneal; conditions: in vivo; procedure, shortened: as §1
Mus musculus [12] = test: Toxicity in BALB/c mouse assessed as reduction in body weight at 15 mg/kg, ip administered twice a week for 3 weeks measured after 72 hrs of last dose; assay type: organism-based; parameters: dose 15 mg/kg, route intraperitoneal; conditions: in vivo; procedure, shortened: as §1
Mus musculus [13] = test: Toxicity in BALB/c mouse assessed as reduction in body weight at 0.5 mg/kg, ip administered twice a week for 3 weeks measured after 72 hrs of last dose; assay type: organism-based; parameters: dose 0.5 mg/kg, route intraperitoneal; conditions: in vivo; procedure, shortened: as §1

SMILES	Tm (Mus musculus [1])	IC50 (bEND)	ED50 (Mus musculus [2])	Activity (Mus musculus [3])	other results
COC[C@H]1O[C@H]2[C@H](n3cc(C)c(N)nc3=O)O[C@]1(COP(O)(=S)O[C@H]1[C@H]3O[C@H](COC)[C@]1(COP(O)(=S)O[C@H]1C[C@H](n4cc(C)c(=O)[nH]c4=O)O[C@@H]1COP(O)(=S)O[C@H]1[C@@H](O)[C@H](n4cnc5c4N=CNC5N)O[C@@H]1COP(O)(=S)O[C@H]1[C@@H](O)[C@H](n4cnc5c(=O)[nH]c(N)nc54)O[C@@H]1COP(O)(=S)O[C@H]1[C@@H](O)[C@H](n4ccc(N)nc4=O)O[C@@H]1COP(O)(=S)O[C@H]1[C@@H](O)[C@H](n4cnc5c(N)ncnc54)O[C@@H]1COP(O)(=S)O[C@H]1[C@@H](O)[C@H](n4ccc(N)nc4=O)O[C@@H]1COP(O)(=S)O[C@H]1C[C@H](n4cc(C)c(=O)[nH]c4=O)O[C@@H]1COP(O)(=S)O[C@H]1[C@@H](O)[C@H](n4cnc5c(=O)[nH]c(N)nc54)O[C@@H]1COP(O)(=S)O[C@H]1[C@@H](O)[C@H](n4cnc5c(=O)[nH]c(N)nc54)O[C@@H]1COP(O)(=S)O[C@H]1[C@@H](O)[C@H](n4ccc(N)nc4=O)O[C@@H]1COP(O)(=S)O[C@H]1[C@H]4O[C@H](COC)[C@]1(COP(O)(=S)O[C@H]1[C@H]5O[C@H](COC)[C@]1(CO)O[C@H]5n1ccc(=O)[nH]c1=O)O[C@H]4n1cc(C)c(N)nc1=O)O[C@H]3n1ccc(=O)[nH]c1=O)[C@H]2O (stereo partly specified)	56.9 °C	6 nM	29 mg/kg		
COC[C@H]1O[C@H]2[C@H](n3ccc(=O)[nH]c3=O)O[C@]1(COP(O)(=S)O[C@H]1[C@H]3O[C@H](COC)[C@]1(COP(O)(=S)OC[C@H]1O[C@@H](n4cnc5c(N)ncnc54)[C@H](O)[C@@H]1OP(O)(=S)OC[C@H]1O[C@@H](n4cc(C)c(=O)[nH]c4=O)[C@H](O)[C@@H]1OP(O)(=S)OC[C@H]1O[C@@H](n4cnc5c(=O)[nH]c(N)nc54)[C@H](O)[C@@H]1OP(O)(=S)OC[C@H]1O[C@@H](n4cnc5c(=O)[nH]c(N)nc54)[C@H](O)[C@@H]1OP(O)(=S)OC[C@H]1O[C@@H](n4ccc(N)nc4=O)[C@H](O)[C@@H]1OP(O)(=S)OC[C@H]1O[C@@H](n4cc(C)c(=O)[nH]c4=O)[C@H](O)[C@@H]1OP(O)(=S)OC[C@H]1O[C@@H](n4cnc5c(=O)[nH]c(N)nc54)[C@H](O)[C@@H]1OP(O)(=S)OC[C@H]1O[C@@H](n4ccc(N)nc4=O)[C@H](O)[C@@H]1OP(O)(=S)OC[C@H]1O[C@@H](n4cnc5c(N)ncnc54)[C@H](O)[C@@H]1OP(O)(=S)OC[C@H]1O[C@@H](n4cnc5c(=O)[nH]c(N)nc54)[C@H](O)[C@@H]1OP(O)(=S)OC[C@]14O[C@@H](n5ccc(N)nc5=O)[C@H](O[C@@H]1COC)[C@@H]4OP(O)(=S)OC[C@]14O[C@@H](n5ccc(=O)[nH]c5=O)[C@H](O[C@@H]1COC)[C@@H]4O)O[C@H]3n1ccc(N)nc1=O)[C@H]2O (stereo partly specified)				Non-toxic	
COC[C@@H]1O[C@H]2[C@H](n3ccc(=O)[nH]c3=O)O[C@]1(COP(O)(=S)O[C@@H]1[C@H]3O[C@H](COC)[C@]1(COP(O)(=S)OC[C@H]1O[C@@H](n4cnc5c(N)ncnc54)[C@H](O)[C@@H]1OP(O)(=S)OC[C@H]1O[C@@H](n4cc(C)c(=O)[nH]c4=O)[C@H](O)[C@@H]1OP(O)(=S)OC[C@H]1O[C@@H](n4cnc5c(=O)[nH]c(N)nc54)[C@H](O)[C@@H]1OP(O)(=S)OC[C@H]1O[C@@H](n4cnc5c(=O)[nH]c(N)nc54)[C@H](O)[C@@H]1OP(O)(=S)OC[C@H]1O[C@@H](n4ccc(N)nc4=O)[C@H](O)[C@@H]1OP(O)(=S)OC[C@H]1O[C@@H](n4cc(C)c(=O)[nH]c4=O)[C@H](O)[C@@H]1OP(O)(=S)OC[C@H]1O[C@@H](n4cnc5c(=O)[nH]c(N)nc54)[C@H](O)[C@@H]1OP(O)(=S)OC[C@H]1O[C@@H](n4ccc(N)nc4=O)[C@H](O)[C@@H]1OP(O)(=S)OC[C@H]1O[C@@H](n4cnc5c(N)ncnc54)[C@H](O)[C@@H]1OP(O)(=S)OC[C@H]1O[C@@H](n4cnc5c(=O)[nH]c(N)nc54)[C@H](O)[C@@H]1OP(O)(=S)OC[C@]14O[C@@H](n5ccc(N)nc5=O)[C@H](O[C@H]1COC)[C@@H]4OP(O)(=S)OC[C@]14O[C@@H](n5ccc(=O)[nH]c5=O)[C@H](O[C@H]1COC)[C@@H]4O)O[C@H]3n1ccc(N)nc1=O)[C@H]2O (stereo partly specified)				Non-toxic	
COCCO[C@@H]1[C@H](O)[C@@H](COP(O)(=S)O[C@H]2[C@@H](OCCOC)[C@H](n3ccc(=O)[nH]c3=O)O[C@@H]2COP(O)(=S)O[C@H]2C[C@H](n3cc(C)c(=O)[nH]c3=O)O[C@@H]2COP(O)(=S)O[C@H]2[C@@H](O)[C@H](n3cnc4c3N=CNC4N)O[C@@H]2COP(O)(=S)O[C@H]2[C@@H](O)[C@H](n3cnc4c(=O)[nH]c(N)nc43)O[C@@H]2COP(O)(=S)O[C@H]2[C@@H](O)[C@H](n3ccc(N)nc3=O)O[C@@H]2COP(O)(=S)O[C@H]2[C@@H](O)[C@H](n3cnc4c(N)ncnc43)O[C@@H]2COP(O)(=S)O[C@H]2[C@@H](O)[C@H](n3ccc(N)nc3=O)O[C@@H]2COP(O)(=S)O[C@H]2[C@@H](O)[C@H](n3cc(C)c(=O)[nH]c3=O)O[C@@H]2COP(O)(=S)O[C@H]2[C@@H](O)[C@H](n3cnc4c(=O)[nH]c(N)nc43)O[C@@H]2COP(O)(=S)O[C@H]2[C@@H](O)[C@H](n3cnc4c(=O)[nH]c(N)nc43)O[C@@H]2COP(O)(=S)O[C@H]2[C@@H](O)[C@H](n3ccc(N)nc3=O)O[C@@H]2COP(O)(=S)O[C@H]2[C@@H](OCCOC)[C@H](n3cc(C)c(N)nc3=O)O[C@@H]2COP(O)(=S)O[C@H]2[C@@H](OCCOC)[C@H](n3ccc(=O)[nH]c3=O)O[C@@H]2COP(=O)(O)O)O[C@H]1n1cc(C)c(N)nc1=O (stereo partly specified)	50.8 °C	> 20 nM	> 45 mg/kg		
Cc1cn([C@@H]2O[C@@]3(COP(O)(=S)O[C@H]4[C@H]5O[C@H](C)[C@]4(COP(O)(=S)O[C@H]4C[C@H](n6cc(C)c(=O)[nH]c6=O)O[C@@H]4COP(O)(=S)O[C@H]4[C@@H](O)[C@H](n6cnc7c6N=CNC7N)O[C@@H]4COP(O)(=S)O[C@H]4[C@@H](O)[C@H](n6cnc7c(=O)[nH]c(N)nc76)O[C@@H]4COP(O)(=S)O[C@H]4[C@@H](O)[C@H](n6ccc(N)nc6=O)O[C@@H]4COP(O)(=S)O[C@H]4[C@@H](O)[C@H](n6cnc7c(N)ncnc76)O[C@@H]4COP(O)(=S)O[C@H]4[C@@H](O)[C@H](n6ccc(N)nc6=O)O[C@@H]4COP(O)(=S)O[C@H]4[C@@H](O)[C@H](n6cc(C)c(=O)[nH]c6=O)O[C@@H]4COP(O)(=S)O[C@H]4[C@@H](O)[C@H](n6cnc7c(=O)[nH]c(N)nc76)O[C@@H]4COP(O)(=S)O[C@H]4[C@@H](O)[C@H](n6cnc7c(=O)[nH]c(N)nc76)O[C@@H]4COP(O)(=S)O[C@H]4[C@@H](O)[C@H](n6ccc(N)nc6=O)O[C@@H]4COP(O)(=S)O[C@H]4[C@H]6O[C@H](C)[C@]4(COP(O)(=S)O[C@H]4[C@H]7O[C@H](C)[C@]4(CO)O[C@H]7n4ccc(=O)[nH]c4=O)O[C@H]6n4cc(C)c(N)nc4=O)O[C@H]5n4ccc(=O)[nH]c4=O)[C@@H](C)O[C@@H]2[C@@H]3O)c(=O)nc1N (stereo partly specified)	58.9 °C	10.3 nM	13 mg/kg		Activity (Mus musculus [4]): Toxic; Activity (Mus musculus [5]): Toxic; Activity (Mus musculus [6]): Toxic; Activity (Mus musculus [7]): Toxic; Activity (Mus musculus [8]): Active; Activity (Mus musculus [9]): Toxic; Stability (Mus musculus [10]): 25 µg/g; Activity (Mus musculus [11]): Toxic; Activity (Mus musculus [12]): Toxic; Activity (Mus musculus [13]): Toxic
